# According to ChEMBL document CHEMBL3612064, “Oxidative Reactivities of 2-Furylquinolines: Ubiquitous Scaffolds in Common High-Throughput Screening Libraries” (J Med Chem, 2015):
# Where “and” joins values, the source holds several entries; their conditions need not be identical. Equal values may be shown once. Calls of active or inactive are those of the source. No cut-off for these calls is given here.
# How the values were obtained:
# [1] = Stability in DMSO solution assessed as parent compound remaining at 10 mM incubated for 38 days exposed to laboratory air by HPLC method
# [2] = Drug metabolism in DMSO solution assessed as compound formation incubated for 38 days exposed to laboratory air by LC/MS method; format: physicochemical; settings: 912 h
# [3] = Drug metabolism assessed as compound formation using compound-1 by LC-MS method; format: physicochemical
# In short: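 10 mM DMSO stocks were gently shaken at 25 °C open to air and analysed on day 38 by LC-MS. The LC-MS used a C18 column (0.5 × 150 mm, 5 μm) at 15 μL/min with trifluoroacetic and formic acid modifiers, and an ion-trap MS in positive-ion mode. Decomposition products were scored as detected or not detected.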
# [4] = target: T1, DNA dC->dU-editing enzyme APOBEC-3G (Homo sapiens, UniProt Q9HC16); assay: Inhibition of APOBEC3G (unknown origin) assessed as remaining enzyme activity at 200 uM using ssDNA oligomer 5'-6-FAM-AAA-TAT-TCC-CTA-ATA-GAT-AAT-GTG-A-TAMRA-3' by fluorescence-based deamination assay
# T1 sequence (Q9HC16 whole entry): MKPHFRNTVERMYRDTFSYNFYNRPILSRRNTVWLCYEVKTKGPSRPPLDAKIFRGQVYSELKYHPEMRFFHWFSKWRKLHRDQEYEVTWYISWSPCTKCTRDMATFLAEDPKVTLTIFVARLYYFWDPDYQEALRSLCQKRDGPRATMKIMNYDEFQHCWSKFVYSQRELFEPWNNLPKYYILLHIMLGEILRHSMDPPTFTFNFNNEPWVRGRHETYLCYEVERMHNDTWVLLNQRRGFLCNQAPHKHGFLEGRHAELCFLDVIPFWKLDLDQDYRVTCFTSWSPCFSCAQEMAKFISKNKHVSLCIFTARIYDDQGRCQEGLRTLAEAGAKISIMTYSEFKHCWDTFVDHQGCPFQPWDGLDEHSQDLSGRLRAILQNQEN
# In short: (§1)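 Recombinant A3G was expressed and purified. A freshly prepared DMSO stock (day 0) was tested in dose response up to 200 μM. The read-out was the fluorescence-based ssDNA C-to-U deamination assay with a 5'-6-FAM/3'-TAMRA oligo, detected after uracil DNA glycosylase processing. Performed in triplicate, mean ± SD.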
# [5] = Drug metabolism assessed as oxidative compound decompostion after irradiation with visible light under oxygen-saturated environment in presence of rose bengal photosensitizer using compound-1 by LC/MS method; format: physicochemical
# [6] = target: T1, DNA dC->dU-editing enzyme APOBEC-3G; assay: Inhibition of APOBEC3G (unknown origin) using ssDNA oligomer 5'-6-FAM-AAA-TAT-TCC-CTA-ATA-GAT-AAT-GTG-A-TAMRA-3' by fluorescence-based deamination assay
# In short: as §1
# [7] = Drug level assessed as compound formation using compound-1 in DMSO incubated for 16 months by IR method; format: physicochemical; settings: 11688 h
# [8] = Drug level assessed as compound formation using compound-1 in DMSO incubated for 16 months by LC-MS method; format: physicochemical; settings: 11688 h
# [9] = target: T1, DNA dC->dU-editing enzyme APOBEC-3G; assay: Inhibition of APOBEC3G (unknown origin) assessed as reduction enzyme efficiency at 200 uM using ssDNA oligomer 5'-6-FAM-AAA-TAT-TCC-CTA-ATA-GAT-AAT-GTG-A-TAMRA-3' by fluorescence-based deamination assay
# In short: as §1
# [10] = Drug metabolism assessed as formation of oxidative decomposition products by LC-MS method; format: physicochemical
# [11] = Drug level assessed as compound formation using compound-1 in DMSO incubated for 16 months by 1H and 13C NMR method; format: physicochemical; settings: 11688 h
# [12] = Toxicity against HEK293T cells assessed as cell viability at 50 uM incubated for 5 days; format: cell-based, HEK-293T; settings: human, read-out: Activity
# [13] = target: T1, DNA dC->dU-editing enzyme APOBEC-3G; assay: Inhibition of APOBEC3G (unknown origin) assessed as remaining enzyme activity at 200 uM incubated for 38 days using ssDNA oligomer 5'-6-FAM-AAA-TAT-TCC-CTA-ATA-GAT-AAT-GTG-A-TAMRA-3' by fluorescence-based deamination assay
# In short: (§2)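 A DMSO stock of the compound was aged in a closed microcentrifuge tube at 20-22 °C on the bench. The same stock was re-tested against recombinant A3G in dose response up to 200 μM at days 3, 21, 38 and 72. The assay was the fluorescence-based C-to-U deamination assay on a 6-FAM/TAMRA ssDNA oligo, with uracil DNA glycosylase in the read-out. Triplicates, mean ± SD.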
# [14] = target: T1, DNA dC->dU-editing enzyme APOBEC-3G; assay: Inhibition of APOBEC3G (unknown origin) assessed as remaining enzyme activity at 200 uM incubated for […] using ssDNA oligomer 5'-6-FAM-AAA-TAT-TCC-CTA-ATA-GAT-AAT-GTG-A-TAMRA-3' by fluorescence-based deamination assay
# [15] = target: T1, DNA dC->dU-editing enzyme APOBEC-3G; assay: Inhibition of APOBEC3G (unknown origin) assessed as remaining enzyme activity at 200 uM incubated for 3 days using ssDNA oligomer 5'-6-FAM-AAA-TAT-TCC-CTA-ATA-GAT-AAT-GTG-A-TAMRA-3' by fluorescence-based deamination assay
# In short: as §2
# [16] = target: T1, DNA dC->dU-editing enzyme APOBEC-3G; assay: Inhibition of APOBEC3G (unknown origin) fluorescence-based ssDNA C-to-U deaminase assay
# [17] = target: T1, DNA dC->dU-editing enzyme APOBEC-3G; assay: Inhibition of APOBEC3G (unknown origin) up to 200 uM incubated for 3 to 72 days using ssDNA oligomer 5'-6-FAM-AAA-TAT-TCC-CTA-ATA-GAT-AAT-GTG-A-TAMRA-3' by fluorescence-based deamination assay; settings: TDE = time-dependent effect
# In short: as §2
# [18] = target: T1, DNA dC->dU-editing enzyme APOBEC-3G; assay: Inhibition of APOBEC3G (unknown origin) up to 200 uM using ssDNA oligomer 5'-6-FAM-AAA-TAT-TCC-CTA-ATA-GAT-AAT-GTG-A-TAMRA-3' by fluorescence-based deamination assay
# In short: as §1
# [19] = target: DNA dC->dU-editing enzyme APOBEC-3A (Homo sapiens, UniProt P31941); assay: Inhibition of APOBEC3A (unknown origin) by fluorescence-based ssDNA C-to-U deaminase assay
# Chain of DNA dC->dU-editing enzyme APOBEC-3A (P31941 whole entry): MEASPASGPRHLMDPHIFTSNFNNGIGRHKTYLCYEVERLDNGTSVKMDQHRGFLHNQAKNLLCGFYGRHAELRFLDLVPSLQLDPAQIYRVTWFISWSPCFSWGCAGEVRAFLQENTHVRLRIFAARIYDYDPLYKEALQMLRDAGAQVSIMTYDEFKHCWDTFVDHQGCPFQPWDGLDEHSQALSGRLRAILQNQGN
# In short: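 Recombinant purified A3A was tested in dose-response up to 200 μM, with compound from DMSO stock. C-to-U deamination was read by fluorescence from the 6-FAM/TAMRA-labelled probe in a coupled uracil DNA glycosylase step, and IC50 was taken from the dose-response curve.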
# [20] = target: T1, DNA dC->dU-editing enzyme APOBEC-3G; assay: Inhibition of APOBEC3G (unknown origin) assessed as remaining enzyme activity at 200 uM incubated for 21 days using ssDNA oligomer 5'-6-FAM-AAA-TAT-TCC-CTA-ATA-GAT-AAT-GTG-A-TAMRA-3' by fluorescence-based deamination assay
# In short: as §2
# [21] = Drug metabolism assessed as oxidative compound decompostion after irradiation with visible light under oxygen-saturated environment using [18]O2 in presence of rose bengal photosensitizer using by LC/MS method; format: physicochemical
compound,measurement,setting,value
O=C(NNC(=O)c1cc(-c2ccco2)nc2ccccc12)NC1CCCCC1,"remaining at 912 h, 10000 µM",[1],64%
COc1ccc(CCNC(=O)c2cc(-c3ccc(C)o3)nc3ccccc23)cc1,"remaining at 912 h, 10000 µM",[1],84%
c1coc(-c2ccc3ccccc3n2)c1,"remaining at 912 h, 10000 µM",[1],117%
O=C(O)/C=C\C(=O)c1cc(C(=O)Nc2nnc(-c3ccncc3)s2)c2ccccc2n1,Drug metabolism,[2],metabolite_detected
CC1(O)C=CC(OO)(c2cc(C(=O)Nc3nnc(-c4ccncc4)s3)c3ccccc3n2)O1 (configuration not stated),Drug metabolism,[3],metabolite_detected
same,inhibition,[4],inactive
same,Drug metabolism,[5],metabolite_detected
O=C(O)c1ccnc(-c2ccco2)c1,"remaining at 912 h, 10000 µM",[1],92%
Cc1ccc(-c2cc(C(=O)Nc3nnc(-c4ccncc4)s3)c3ccccc3c2)o1,"remaining at 912 h, 10000 µM",[1],25%
Cc1ccc(-c2ccc3ccccc3n2)o1,"remaining at 912 h, 10000 µM",[1],102%
O=C(O)c1cc(C(=O)Nc2nnc(-c3ccncc3)s2)c2ccccc2n1,Drug metabolism,[2],metabolite_detected
same,Drug metabolism,[3],metabolite_detected
same,Activity,[4],43%
same,Drug metabolism,[5],metabolite_detected
Cc1ccc(-c2cc(C(=O)N3CCN(S(C)(=O)=O)CC3)c3ccccc3n2)o1,"remaining at 912 h, 10000 µM",[1],26%
Cc1ccc(-c2cc(C(=O)Nc3nnc(-c4ccncc4)s3)ccn2)o1,"remaining at 912 h, 10000 µM",[1],34%
Cc1ccc(-c2cc(C(=O)O)ccn2)o1,"remaining at 912 h, 10000 µM",[1],85%
O=C(O)c1cc(-c2ccco2)nc2ccccc12,"remaining at 912 h, 10000 µM",[1],69%
Cc1ccc(-c2cc(C(=O)NC(C)C3CCCO3)c3ccccc3n2)o1 (configuration not stated),"remaining at 912 h, 10000 µM",[1],55%
O=C(Nc1nnc(-c2ccncc2)s1)c1cc(-c2ccco2)nc2ccccc12,"remaining at 912 h, 10000 µM",[1],101%
O=C(O)c1cc(-c2ccco2)cc2ccccc12,"remaining at 912 h, 10000 µM",[1],89%
CC(=O)/C=C\C(=O)c1cc(C(=O)Nc2nnc(-c3ccncc3)s2)c2ccccc2n1,Drug metabolism,[2],metabolite_detected
same,Drug metabolism,[3],metabolite_detected
same,IC50,[6],20 µM
same,Drug metabolism,[5],metabolite_detected
Cc1ccc(-c2cc(C(=O)O)c3ccccc3c2)o1,"remaining at 912 h, 10000 µM",[1],82%
Cc1ccc(-c2cc(C(=O)NC3CCCCC3)c3ccccc3n2)o1,"remaining at 912 h, 10000 µM",[1],54%
O=CCC(=O)c1cc(C(=O)Nc2nnc(-c3ccncc3)s2)c2ccccc2n1,Drug metabolism,[2],metabolite_detected
O=C(Nc1nnc(-c2ccncc2)s1)c1ccnc(-c2ccco2)c1,"remaining at 912 h, 10000 µM",[1],90%
Cc1ccc(-c2cc(C(=O)NCc3ccc4c(c3)OCO4)c3ccccc3n2)o1,"remaining at 912 h, 10000 µM",[1],56%
O=C(Nc1nnc(-c2ccncc2)s1)c1cc(=O)[nH]c2ccccc12,Drug metabolism,[7],metabolite_detected
same,Drug metabolism,[2],metabolite_detected
same,Drug metabolism,[8],metabolite_detected
same,inhibition,[9],50%
same,Drug metabolism,[10],metabolite_detected
same,Drug metabolism,[11],metabolite_detected
same,Activity,[4],83%
same,Drug metabolism,[5],metabolite_detected
Cc1ccc(-c2cc(C(=O)O)c3ccccc3n2)o1,"remaining at 912 h, 10000 µM",[1],83%
CC1(OO)C=CC(O)(c2cc(C(=O)Nc3nnc(-c4ccncc4)s3)c3ccccc3n2)O1 (configuration not stated),Drug metabolism,[3],metabolite_detected
same,inhibition,[4],inactive
same,Drug metabolism,[5],metabolite_detected
O=C(Nc1nnc(-c2ccncc2)s1)c1cc(-c2ccco2)cc2ccccc12,"remaining at 912 h, 10000 µM",[1],0%
Cc1ccc(-c2cc(C(=O)Nc3nnc(-c4ccncc4)s3)c3ccccc3n2)o1,"viability at 120 h, 50 µM",[12],> 85%
same,Activity,[13],29%
same,Activity,[14],29%
same,Activity,[15],82%
same,IC50,[16],10.8 µM and 50.3 µM
same,inhibition,[17],tde
same,inhibition,[18],inactive
same,IC50,[19],2.8 µM and 9.8 µM
same,"remaining at 912 h, 10000 µM",[1],6%
same,Activity,[20],55%
same,Drug metabolism,[21],metabolite_detected
COC(=O)c1cc(NC(=O)c2cc(-c3ccc(C)o3)nc3ccccc23)cc(C(=O)OC)c1,"remaining at 912 h, 10000 µM",[1],19%
Cc1cccc(NC(=O)c2cc(-c3ccc(C)o3)nc3ccccc23)n1,"remaining at 912 h, 10000 µM",[1],73%
Nc1nnc(-c2ccncc2)s1,inhibition,[4],inactive
